ChEMBL document CHEMBL1130400, “Discovery of a novel, selective, and orally bioavailable class of thrombin inhibitors incorporating aminopyridyl moieties at the P1 position” (J Med Chem, 1997)

What was measured:
Prothrombin = Prothrombin (Homo sapiens, UniProt P00734); assay: In vitro inhibitory activity against human thrombin(IIa)
Serine protease 1 [1] = target: T1, Serine protease 1 (Bos taurus, UniProt P00760); assay: In vitro inhibitory activity against bovine trypsin
T1 sequence (P00760 whole entry): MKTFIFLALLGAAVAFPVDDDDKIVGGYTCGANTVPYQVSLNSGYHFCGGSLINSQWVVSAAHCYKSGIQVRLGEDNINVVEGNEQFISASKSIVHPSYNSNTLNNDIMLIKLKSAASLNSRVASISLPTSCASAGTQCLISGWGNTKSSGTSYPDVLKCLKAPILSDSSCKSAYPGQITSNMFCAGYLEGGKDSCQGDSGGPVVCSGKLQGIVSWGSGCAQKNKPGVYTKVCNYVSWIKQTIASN
Summary of the method: (§1)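 Ki from the dependence of initial rate on inhibitor concentration. Proteinase (human FXa, or bovine trypsin) equilibrated with inhibitor, then chromogenic substrate added. p-Nitroaniline release followed as the absorbance increase at 405 nm.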

Coagulation factor X [2] = target: T2, Coagulation factor X (Homo sapiens, UniProt P00742); assay: (§2) In vitro inhibitory activity against Coagulation factor X; summary of the method: as §1
Serine protease 1 [3] = target: T1, Serine protease 1; assay: In vitro iinhibitory activity against bovine trypsin
Summary of the method: (§3)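 Ki values for bovine trypsin and human factor Xa came from the inhibitor-concentration dependence of the initial rate of p-nitroaniline release. Enzyme and inhibitor were equilibrated first, then chromogenic substrate was added, and the rate of absorbance increase at 405 nm was followed.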

[4] = pKa was determined; assay type: physicochemical
[5] = Partition coefficient (logP); assay type: physicochemical; details: octanol/water
[6] = Oral bioavailability in rat; assay type: ADME, organism-based; details: in vivo
Summary of the method: (§4)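 Rats were anesthetized and fitted with catheters in the left jugular vein (dosing) and left carotid artery (sampling). Next day, conscious rats were dosed iv at 2 mpk or orally by gastric lavage at 10 mpk. Blood was drawn before dosing and at increasing times after. Plasma inhibitor levels gave concentration–time curves. F was derived by comparing dose-normalized AUCs from oral and iv dosing.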

[7] = Maximum time of retention in plasma, after peroral (10 mpk) administration in rats.; assay type: ADME, organism-based; details: rat, po, 10 mg/kg; summary of the method: as §4
[8] = Clearance values in rats after iv administration.; assay type: ADME, organism-based; details: rat, in vivo; summary of the method: as §4
[9] = Maximum plasma concentration after p.o. (10 mpk) administration in rats.; assay type: ADME, organism-based; parameters: route oral; details: rat, po, 10 mg/kg; summary of the method: as §4
[10] = Half life in rats; assay type: ADME, organism-based; details: rat, in vivo; summary of the method: as §4
Coagulation factor X [11] = target: T2, Coagulation factor X; assay: as §2; summary of the method: as §3; remark: listed apart in the source

T2 sequence (P00742 41-179 limits assumed): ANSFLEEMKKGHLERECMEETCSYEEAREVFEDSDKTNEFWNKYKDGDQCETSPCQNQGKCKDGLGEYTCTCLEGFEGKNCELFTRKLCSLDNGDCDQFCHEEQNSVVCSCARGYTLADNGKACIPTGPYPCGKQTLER
T2 sequence (P00742 235-488 limits assumed): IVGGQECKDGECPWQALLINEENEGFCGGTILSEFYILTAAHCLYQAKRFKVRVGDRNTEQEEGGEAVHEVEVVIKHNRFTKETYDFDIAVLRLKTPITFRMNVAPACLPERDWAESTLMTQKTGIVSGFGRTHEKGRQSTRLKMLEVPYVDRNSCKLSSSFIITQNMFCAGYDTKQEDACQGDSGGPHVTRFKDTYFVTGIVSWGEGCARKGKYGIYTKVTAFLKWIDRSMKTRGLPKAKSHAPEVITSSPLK

| Structure (SMILES) | Ki (Prothrombin) | Ki (Serine protease 1 [1]) | Ki (Coagulation factor X [2]) | other results |
| --- | --- | --- | --- | --- |
| Nc1nc(CNC(=O)[C@@H]2CCCN2C(=O)[C@@H](Cc2ccc(Cl)c(Cl)c2)NS(=O)(=O)Cc2ccccc2)cs1 | 0.36 µM | 767 µM | > 100 µM | – |
| Cc1cc(N)nc(C)c1CNC(=O)[C@@H]1CCCN1C(=O)[C@H](N)C(c1ccccc1)c1ccccc1 | 0.01 µM | 8.3 µM | 240 µM | – |
| CC(C)(C)OC(=O)N[C@@H](C(=O)N1CCC[C@H]1C(=O)NCc1csc(N)n1)C(C1CCCCC1)C1CCCCC1 | 0.35 µM | – | > 100 µM | Ki (Serine protease 1 [3]): 52 µM |
| Nc1nc(CNC(=O)[C@@H]2CCCN2C(=O)[C@H](N)C(c2ccccc2)c2ccccc2)cs1 | 0.35 µM | 277 µM | > 100 µM | – |
| O=C(NCc1cccnc1)[C@@H]1CCCN1C(=O)[C@@H](Cc1ccc(Cl)c(Cl)c1)NS(=O)(=O)Cc1ccccc1 | 0.38 µM | 284 µM | 230 µM | – |
| CN[C@H](Cc1ccccc1)C(=O)N1CCC[C@H]1C(=O)NC[C@H]1CC[C@H](N)CC1 | – | 11 µM | > 1000 µM | pKa [4]: 10.2; logP [5]: -1.68; bioavailability [6]: 1% |
| CC(C)(C)OC(=O)N[C@@H](C(=O)N1CCC[C@H]1C(=O)NCc1csc(N)c1)C(C1CCCCC1)C1CCCCC1 | 0.56 µM | 45 µM | 27 µM | – |
| O=C(NCc1ccncc1)[C@@H]1CCCN1C(=O)[C@@H](Cc1ccc(Cl)c(Cl)c1)NS(=O)(=O)Cc1ccccc1 | 0.51 µM | 31 µM | > 200 µM | – |
| Cc1cc(N)nc(C)c1CNC(=O)[C@@H]1CCCN1C(=O)[C@H](NC(=O)OC(C)(C)C)C(c1ccccc1)c1ccccc1 | 0.0036 µM | 2.5 µM | 160 µM | logP [5]: 1.65; Tmax [7]: 53 min; clearance [8]: 76 mL/min/kg; Cmax [9]: 610 nM; half-life [10]: 50 min; bioavailability [6]: 40% |
| Nc1ccc(CNC(=O)[C@@H]2CCCN2C(=O)[C@H](N)C(C2CCCCC2)C2CCCCC2)cn1 | 0.00082 µM | 1.2 µM | 8.3 µM | pKa [4]: 6.2; logP [5]: 2.21; Tmax [7]: 26 min; clearance [8]: > 200 mL/min/kg; Cmax [9]: 530 nM; half-life [10]: 102 min; bioavailability [6]: 76% |
| CC(C)(C)OC(=O)N[C@@H](C(=O)N1CCC[C@H]1C(=O)NCc1csc(N)n1)C(c1ccccc1)c1ccccc1 | 0.9 µM | > 100 µM | > 100 µM | – |
| Nc1ccc(CNC(=O)[C@@H]2CCCN2C(=O)[C@@H](Cc2ccc(Cl)c(Cl)c2)NS(=O)(=O)Cc2ccccc2)cn1 | 0.003 µM | 0.43 µM | 7.6 µM | – |
| O=C(NCc1ccccc1)[C@@H]1CCCN1C(=O)[C@@H](Cc1ccc(Cl)c(Cl)c1)NS(=O)(=O)Cc1ccccc1 | 0.11 µM | 384 µM | 14 µM | – |
| Cc1cc(N)nc(C)c1CNC(=O)[C@@H]1CCCN1C(=O)[C@H](N)C(C1CCCCC1)C1CCCCC1 | – | 3 µM | 160 µM | – |
| Nc1nc(CNC(=O)[C@@H]2CCCN2C(=O)[C@H](N)C(C2CCCCC2)C2CCCCC2)cs1 | 0.07 µM | 144 µM | > 100 µM | – |
| Nc1ccc(CNC(=O)[C@@H]2CCCN2C(=O)[C@H](N)C(c2ccccc2)c2ccccc2)cn1 | 0.012 µM | 5.4 µM | 94 µM | – |
| Nc1ccc(CNC(=O)[C@@H]2CCCN2C(=O)[C@@H](Cc2ccc(Cl)c(Cl)c2)NS(=O)(=O)Cc2ccccc2)cc1 | – | 12 µM | 10 µM | pKa [4]: 4.8; logP [5]: > 3.68; Tmax [7]: 53 min; clearance [8]: 71 mL/min/kg; Cmax [9]: 660 nM; half-life [10]: 20 min; bioavailability [6]: 35% |
| Nc1cc(CNC(=O)[C@@H]2CCCN2C(=O)[C@@H](Cc2ccc(Cl)c(Cl)c2)NS(=O)(=O)Cc2ccccc2)cs1 | 0.13 µM | 56 µM | – | Ki (Coagulation factor X [11]): > 100 µM |
| Cc1cc(N)nc(C)c1CNC(=O)[C@@H]1CCCN1C(=O)[C@H](NC(=O)OC(C)(C)C)C(C1CCCCC1)C1CCCCC1 | 0.0022 µM | 1.5 µM | 16 µM | – |
| CC(C)(C)OC(=O)N[C@@H](C(=O)N1CCC[C@H]1C(=O)NCc1ccc(N)nc1)C(C1CCCCC1)C1CCCCC1 | 0.003 µM | 0.657 µM | 4.4 µM | pKa [4]: 6.5; logP [5]: > 3.35; Tmax [7]: 120 min; clearance [8]: 27 mL/min/kg; Cmax [9]: 1430 nM; half-life [10]: 35 min; bioavailability [6]: 60% |
| CC(C)(C)OC(=O)N[C@@H](C(=O)N1CCC[C@H]1C(=O)NCc1ccc(N)nc1)C(c1ccccc1)c1ccccc1 | 0.0076 µM | 1.3 µM | > 200 µM | – |
| CC(C)(C)OC(=O)N[C@H](Cc1ccccc1)C(=O)N1CCC[C@H]1C(=O)NCc1ccc(N)cc1 | 3.7 µM | 233 µM | 420 µM | – |
| Cc1cc(N)nc(C)c1CNC(=O)[C@@H]1CCCN1C(=O)[C@@H](Cc1ccc(Cl)c(Cl)c1)NS(=O)(=O)Cc1ccccc1 | 0.011 µM | 8.9 µM | 52 µM | – |
